Results published in ChEMBL document CHEMBL4680306, “The 3-D conformational shape of N-naphthyl-cyclopenta[d]pyrimidines affects their potency as microtubule targeting agents and their antitumor activity” (Bioorg Med Chem, 2021).
The source made the active and inactive calls. The rule behind the calls is not given here.

Tests used:
[1] = Relative resistance, ratio of IC50 for antiproliferative activity against human SK-OV-3 MDR-1-6/6 cells expressing Pgp to IC50 antiproliferative activity against human SK-OV-3 cells; type: functional
SK-OV-3 = experiment: Antiproliferative activity against human SK-OV-3 cells assessed as decrease in cell growth measured after 48 hrs by SRB method; type: functional, cell-based; conditions: SK-OV-3, 48 h
MDA-MB-435 [2] = experiment: Antiproliferative activity against human MDA-MB-435 cell line assessed as inhibition of cell proliferation measured after 48 hrs by SRB assay; type: functional, cell-based; conditions: MDA-MB-435, 48 h
How it was run: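 MDA-MB-435 melanoma cells were assessed by sulforhodamine B assay. IC50 is the mean ± SD of at least three independent experiments, each run in triplicate.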

U-251 = experiment: Cytotoxicity against human U251 cell line assessed as inhibition of cell growth after 48 hrs by SRB assay; type: functional, cell-based; conditions: U-251, 48 h
[3] = Antiproliferative activity against human SK-OV-3 MDR-1-6/6 cells expressing Pgp assessed as decrease in cell growth measured after 48 hrs by SRB method; type: functional; conditions: SK-OV-3, 48 h
[4] = Induction of microtubule depolymerisation in rat A-10 cell line measured after 18 hrs by indirect immunofluorescence method; conditions: a10
How it was run: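 Rat A-10 cells, chosen because they arrest in interphase without significant mitotic accumulation, were exposed to compounds for 18 h. Cellular microtubules were then visualized by indirect immunofluorescence. EC50 values come from at least three independent experiments.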

[5] = Inhibition of bovine tubulin polymerization assessed as reduction in extent of assembly preincubated for 15 mins followed by addition of reaction mixture measured after 20 mins by turbidimetric assay; set-up: species or system Bos taurus
How it was run: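 After chilling, GTP was added (0.4 mM final). Turbidity at 350 nm was read after a jump from 0 °C to 30 °C.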

[6] = Relative resistance, ratio of IC50 for inhibition of beta3 Tubulin (unknown origin) expressed in human HeLa cell line assessed as inhibition of cell proliferation to IC50 antiproliferative activity against human HeLa cells
Bos taurus [7] = species on record: Bos taurus; experiment: Inhibition of [3H]colchicine binding to bovine tubulin at 1 uM measured after 10 mins by scintillation counting
How it was run: (§1)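 Purified bovine brain tubulin at 1.0 µM was mixed with 5.0 µM [3H]colchicine and inhibitor, plus components that stabilize colchicine binding, in 5% DMSO; tubulin was added last, on ice. Binding ran 10 min at 37 °C and was stopped with ice water. Mixtures were filtered through stacked DEAE-cellulose filters, and bound radiolabel was measured by scintillation counting.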

HeLa = experiment: Antiproliferative activity against human HeLa cells assessed as decrease in cell growth measured after 48 hrs by SRB method; type: functional, cell-based
Bos taurus [8] = species on record: Bos taurus; experiment: Inhibition of [3H]colchicine binding to bovine tubulin at 5 uM measured after 10 mins by scintillation counting; how it was run: as §1
A10 [9] = experiment: Potency index, ratio of CA-4 IC50 to test compound IC50 for induction of microtubule depolymerisation in rat A-10 cell line measured after 18 hrs by indirect immunofluorescence method
A10 [10] = experiment: Induction of microtubule depolymerisation in rat A-10 cell line at 40 uM measured after 18 hrs by indirect immunofluorescence method
MDA-MB-435 [11] = experiment: Antiproliferative activity against human MDA-MB-435 cell line assessed as inhibition of cell proliferation at 10 uM measured after 48 hrs by SRB assay; type: functional

| IC50 (MDA-MB-435 [2]) [nM] | EC50 [4] [nM] | IC50 [5] [nM] | SMILES | IC50 (U-251) [nM] | IC50 [3] [nM] | further results |
| --- | --- | --- | --- | --- | --- | --- |
| 34 | 184 | 1200 | COc1cccc2cc(N(C)c3ncnc4c3CCC4)ccc12 | 72.5 | 74 | Ratio IC50 [1]: 2; IC50 (SK-OV-3): 37 nM; Ratio IC50 [6]: 0.8; inhibition (Bos taurus [7]): 77%; IC50 (HeLa): 56.4 nM; inhibition (Bos taurus [8]): 93% |
|  | > 10000 | > 20000 | COc1ccc2c(N(C)c3ncnc4c3CCC4)cccc2c1 | 133 |  |  |
|  | > 10000 | > 20000 | COc1ccc2c(N(C)c3nc(C)nc4c3CCC4)cccc2c1 | 88.3 |  |  |

Further lines, the molecule ahead of its results:

| SMILES | IC50 (MDA-MB-435 [2]) [nM] | EC50 [4] [nM] | IC50 [5] [nM] | IC50 (U-251) [nM] | IC50 [3] [nM] | further results |
| --- | --- | --- | --- | --- | --- | --- |
| COc1ccc(N(C)c2nc(C)nc3c2CC(C)C3)cc1 (centres undefined) | 25.7 | 282 |  |  |  |  |
| COc1ccc(Nc2nc(C)nc3c2CC(C)C3)cc1 (centres undefined) |  |  |  |  |  | Ratio IC50 (A10 [9]): 3; Activity (A10 [10]): inactive; inhibition at 10 µM (MDA-MB-435 [11]): 7% |
| COc1ccc(/C=C\c2cc(OC)c(OC)c(OC)c2)cc1O [COMBRETASTATIN A4] |  | 13 |  |  | 6.6 |  |
